Assay results: ChEMBL document CHEMBL4033790, “Design and Synthesis of Novel Deuterated Ligands Functionally Selective for the γ-Aminobutyric Acid Type A Receptor (GABAAR) α6 Subtype with Improved Metabolic Stability and Enhanced Bioavailability” (J Med Chem, 2018); call rule not given here
Values belong to the compound of their own block, whether it stands above or below them.

How the values were obtained:
[1] = Drug level in human liver microsomes treated with 8-Chloro-2-(3-methoxy-d3-phenyl)-2,5-dihydro-3H-pyrazolo[4,3-c]quinolin-3-one after 60 mins by LC-MS analysis; assay type: ADME; conditions: 1 h
[2] = Drug level in mouse liver microsomes treated with 8-Chloro-2-(3-methoxy-d3-phenyl)-2,5-dihydro-3H-pyrazolo[4,3-c]quinolin-3-one after 60 mins by LC-MS analysis; assay type: ADME; conditions: 1 h
[3] = Metabolic stability in mouse liver microsomes assessed as parent compound remaining at 10 uM after 60 mins by LC-MS analysis; assay type: ADME, microsome; conditions: read-out: Stability
In short: (§1)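 The 60 min samples of the microsomal incubation (10 μM compound, human or mouse liver microsomes at 0.5 mg/mL, NADPH regenerating system, 37 °C) were analysed by LC-MS. Detection used SIM mode with dual ESI/APCI ionization, calibrated to the retention times and masses of the parent and its O-demethylated metabolites. Peak intensities were measured.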

[4] = Tmax in Wistar rat brain at 10 mg/kg, ip administered as single dose by HPLC-MS/MS analysis; assay type: ADME, organism-based
In short: (§2)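 Male Wistar rats (250–350 g) received a single i.p. dose of 10 mg/kg as a 5 mg/ml suspension in 85% water, 14% propylene glycol and 1% Tween 80. Three rats per time point were sacrificed at 5, 20, 60, 180 and 720 min for plasma and brain. Samples were cleaned up by solid-phase extraction and quantified by HPLC-MS/MS.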

[5] = Metabolic stability in human liver microsomes assessed as parent compound remaining at 10 uM after 60 mins by LC-MS analysis; assay type: ADME, microsome; conditions: read-out: Stability; in short: as §1
[6] = target: Voltage-gated inwardly rectifying potassium channel KCNH2 (Homo sapiens, UniProt Q12809); test: Displacement of [3H]-dofetilide from human ERG expressed in HEK cell membranes at >10 uM after 60 to 90 mins by scintillation counting
[7] = Terminal elimination half-life in Wistar rat plasma at 10 mg/kg, ip administered as single dose by HPLC-MS/MS analysis; assay type: ADME, organism-based; conditions: read-out: beta t1/2 (converted); in short: as §2
[8] = system: HepG2; test: Cytotoxicity against human HepG2 cells assessed as reduction in cell viability up to 400 uM after 48 hrs by CellTiter-Glo assay; assay type: cell-based; conditions: hepg2, 48 h
In short: (§3)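 HEK293T and HepG2 cells grown in high-glucose DMEM with non-essential amino acids, 10 mM HEPES, penicillin/streptomycin and 10% heat-inactivated FBS. Cells were harvested with trypsin and plated; compound was pin-transferred 3 h later. Incubation was 48 h, then CellTiter-Glo luminescence was read. Controls were DMSO (negative) and a cytotoxic aminoketone (positive). Quadruplicates, three independent runs, normalized to controls, nonlinear regression.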

[9] = Drug metabolism in mouse liver microsomes assessed as CYP450 mediated-O-demethylated 2-(6-hydroxy-3-pyridyl)-7-(trideuteriomethoxy)-5H-pyrazolo[4,3-c]quinolin-3-one metabolite formation after 60 mins by LC-MS analysis; assay type: ADME; conditions: 1 h
In short: (§4)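 The 60-min samples from the human or mouse liver microsome incubations (10 µM compound, 0.5 mg/mL protein, NADPH regenerating system, 37 °C, pH 7.4) were run on LC-MS in SIM mode with dual ESI/APCI ionization. The method was calibrated to each component's retention time and mass, and the peak intensities of the parent and O-demethylated metabolites were measured.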

[10] = Drug metabolism in mouse liver microsomes assessed as CYP450 mediated-O-demethylated 7-hydroxy-2-(6-hydroxypyridin-3-yl)-2H-pyrazolo[4,3-c]quinolin-3(5H)-one metabolite formation after 60 mins by LC-MS analysis; assay type: ADME; conditions: 1 h; in short: as §4
[11] = Drug metabolism in human liver microsomes assessed as CYP450 mediated-O-demethylated 2-(6-hydroxy-3-pyridyl)-7-(trideuteriomethoxy)-5H-pyrazolo[4,3-c]quinolin-3-one metabolite formation after 60 mins by LC-MS analysis; assay type: ADME; conditions: 1 h; in short: as §4
[12] = Drug metabolism in mouse liver microsomes assessed as CYP450 mediated-O-demethylated 7-hydroxy-2-(6-methoxypyridin-3-yl)-2H-pyrazolo[4,3-c]quinolin-3(5H)-one metabolite formation after 60 mins by LC-MS analysis; assay type: ADME; conditions: 1 h; in short: as §4
[13] = Cmax in Wistar rat plasma at 10 mg/kg, ip administered as single dose measured at 5 to 720 mins post dose by HPLC-MS/MS analysis; assay type: ADME, organism-based; design: dose 10 mg/kg, route intraperitoneal
In short: (§5)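 Male Wistar rats (250-350 g) given a single 10 mg/kg i.p. dose of a 5 mg/ml suspension in 85% distilled water, 14% propylene glycol, 1% Tween 80. Three rats per time point (5, 20, 60, 180, 720 min). Blood and brain were collected after sacrifice. Drug was recovered by solid phase extraction and quantified by HPLC-MS/MS.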

[14] = system: Mus musculus; test: Neurotoxicity in Swiss Webster mouse assessed as induction of motor impairment at 40 mg/kg administered via oral gavage measured after 10 to 60 mins by rotarod method; assay type: toxicity, organism-based; conditions: in vivo
In short: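 Female mice were given a single oral gavage dose of 40 mg/kg, either in 50% PBS/40% propylene glycol/10% DMSO or, for poorly soluble compounds, in 2% polyethylene glycol plus 2.5% hydroxymethyl cellulose. Rotarod performance was tested 10, 30 and 60 min after dosing, with diazepam 5 mg/kg as positive control.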

[15] = system: Brain; test: AUC (0 to 12 hrs) in Wistar rat brain at 10 mg/kg, ip administered as single dose by HPLC-MS/MS analysis; assay type: ADME, organism-based; design: dose 10 mg/kg, time < 12 hr, route intraperitoneal; conditions: in vivo
[16] = Cmax in Wistar rat brain at 10 mg/kg, ip administered as single dose measured at 5 to 720 mins post dose by HPLC-MS/MS analysis; assay type: ADME, organism-based; design: dose 10 mg/kg, route intraperitoneal; in short: as §5
[17] = Tmax in Wistar rat plasma at 10 mg/kg, ip administered as single dose by HPLC-MS/MS analysis; assay type: ADME, organism-based; in short: as §2
[18] = AUC (0 to 12 hrs) in Wistar rat plasma at 10 mg/kg, ip administered as single dose by HPLC-MS/MS analysis; assay type: ADME, organism-based; design: time < 12 hr, dose 10 mg/kg, route intraperitoneal
[19] = Drug metabolism in human liver microsomes assessed as CYP450 mediated-O-demethylated 7-hydroxy-2-(6-hydroxypyridin-3-yl)-2H-pyrazolo[4,3-c]quinolin-3(5H)-one metabolite formation after 60 mins by LC-MS analysis; assay type: ADME; conditions: 1 h; in short: as §4
[20] = Terminal elimination half-life in Wistar rat brain at 10 mg/kg, ip administered as single dose by HPLC-MS/MS analysis; assay type: ADME, organism-based; conditions: read-out: beta t1/2 (converted); in short: as §2
[21] = Drug metabolism in human liver microsomes assessed as CYP450 mediated-O-demethylated 7-hydroxy-2-(6-methoxypyridin-3-yl)-2H-pyrazolo[4,3-c]quinolin-3(5H)-one metabolite formation after 60 mins by LC-MS analysis; assay type: ADME; conditions: 1 h; in short: as §4
[22] = system: HEK-293T; test: Cytotoxicity against HEK293T cells assessed as reduction in cell viability up to 400 uM after 48 hrs by CellTiter-Glo assay; assay type: cell-based; conditions: human; in short: as §3
[23] = Drug metabolism in mouse liver microsomes assessed as CYP450 mediated-O-demethylated 7-bromo-2-(4-hydroxyphenyl)-2H-pyrazolo[4,3-c]quinolin-3(5H)-one metabolite formation after 60 mins by LC-MS analysis; assay type: ADME; conditions: 1 h; in short: as §4
[24] = Drug metabolism in human liver microsomes assessed as CYP450 mediated-O-demethylated 7-bromo-2-(4-hydroxyphenyl)-2H-pyrazolo[4,3-c]quinolin-3(5H)-one metabolite formation after 60 mins by LC-MS analysis; assay type: ADME; conditions: 1 h; in short: as §4
[25] = system: Liver; test: Half life in mouse liver microsomes at 10 uM by LC-MS/MS analysis; assay type: ADME, microsome
In short: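 Compound at 10 μM final was preincubated 5 min at 37 °C with NADPH regenerating system in phosphate buffer, pH 7.4. Human or mouse liver microsomes (0.5 mg/mL protein) were added to start the reaction. Samples were taken at 0 (no microsomes) and 10–60 min and measured by LC-MS/MS against an internal standard. Half-life = 0.693/k, with k the slope of ln peak-area ratio versus time. Three experiments, each in duplicate.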

[26] = Drug metabolism in human liver microsomes assessed as CYP450 mediated-O-demethylated 7-hydroxy-2-[6-(trideuteriomethoxy)-3-pyridyl]-5H-pyrazolo[4,3-c]quinolin-3-one metabolite formation after 60 mins by LC-MS analysis; assay type: ADME; conditions: 1 h; in short: as §4
[27] = Drug metabolism in mouse liver microsomes assessed as CYP450 mediated-O-demethylated 2-(6-hydroxypyridin-3-yl)-7-methoxy-2H-pyrazolo[4,3-c]quinolin-3(5H)-one metabolite formation after 60 mins by LC-MS analysis; assay type: ADME; conditions: 1 h; in short: as §4
[28] = Drug metabolism in human liver microsomes assessed as CYP450 mediated-O-demethylated 2-(6-hydroxypyridin-3-yl)-7-methoxy-2H-pyrazolo[4,3-c]quinolin-3(5H)-one metabolite formation after 60 mins by LC-MS analysis; assay type: ADME; conditions: 1 h; in short: as §4
[29] = Drug metabolism in mouse liver microsomes assessed as CYP450 mediated-O-demethylated 7-hydroxy-2-[6-(trideuteriomethoxy)-3-pyridyl]-5H-pyrazolo[4,3-c]quinolin-3-one metabolite formation after 60 mins by LC-MS analysis; assay type: ADME; conditions: 1 h; in short: as §4

Voltage-gated inwardly rectifying potassium channel KCNH2, sequence (Q12809 whole entry): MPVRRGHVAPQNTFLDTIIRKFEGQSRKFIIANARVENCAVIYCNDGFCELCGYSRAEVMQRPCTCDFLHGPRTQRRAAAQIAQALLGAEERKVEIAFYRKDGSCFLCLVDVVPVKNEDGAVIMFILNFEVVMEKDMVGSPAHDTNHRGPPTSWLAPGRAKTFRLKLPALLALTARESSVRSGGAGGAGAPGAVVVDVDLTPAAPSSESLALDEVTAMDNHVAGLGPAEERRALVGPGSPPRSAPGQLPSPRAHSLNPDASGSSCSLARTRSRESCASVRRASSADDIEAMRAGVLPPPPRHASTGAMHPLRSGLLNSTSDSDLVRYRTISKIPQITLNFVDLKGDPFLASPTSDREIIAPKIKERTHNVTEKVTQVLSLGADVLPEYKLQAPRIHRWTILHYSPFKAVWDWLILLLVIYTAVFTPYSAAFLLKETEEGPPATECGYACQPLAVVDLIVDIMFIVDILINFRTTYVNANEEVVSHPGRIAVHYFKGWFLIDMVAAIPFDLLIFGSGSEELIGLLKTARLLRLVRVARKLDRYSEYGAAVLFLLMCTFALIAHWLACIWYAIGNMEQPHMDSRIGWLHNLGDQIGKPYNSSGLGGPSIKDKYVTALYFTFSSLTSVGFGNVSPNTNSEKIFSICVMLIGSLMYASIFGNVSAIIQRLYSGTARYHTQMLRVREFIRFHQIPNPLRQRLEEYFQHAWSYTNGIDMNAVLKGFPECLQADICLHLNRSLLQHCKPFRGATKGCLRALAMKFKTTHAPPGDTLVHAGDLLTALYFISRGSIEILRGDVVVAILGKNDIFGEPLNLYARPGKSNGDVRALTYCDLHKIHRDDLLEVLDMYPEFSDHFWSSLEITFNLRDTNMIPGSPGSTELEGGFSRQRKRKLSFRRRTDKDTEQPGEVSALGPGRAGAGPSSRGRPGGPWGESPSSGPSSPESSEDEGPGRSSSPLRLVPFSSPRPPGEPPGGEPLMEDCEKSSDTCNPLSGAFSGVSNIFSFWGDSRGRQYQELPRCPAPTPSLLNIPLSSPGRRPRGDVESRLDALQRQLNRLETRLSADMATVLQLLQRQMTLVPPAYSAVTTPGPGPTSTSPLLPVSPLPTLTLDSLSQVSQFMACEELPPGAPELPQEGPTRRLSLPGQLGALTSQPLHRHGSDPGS

- Drug metabolism [1]: Metabolite_Detected
- Drug metabolism [2]: Metabolite_Detected
Compound: O=c1c2c[nH]c3ccc(Cl)cc3c-2nn1-c1cccc(O)c1

Compound: [2H]C([2H])([2H])Oc1ccc2c3nn(-c4ccc(OC)nc4)c(=O)c-3c[nH]c2c1
- remaining at 1 h, 10 µM [3]: 91.4%
- Tmax [4]: 1.67 h
- remaining at 1 h, 10 µM [5]: 92.3%
- inhibition (INH) [6]: Not Active
- half-life [7]: 18 h
- Activity [8]: Non-Toxic
- Drug metabolism [9]: Metabolite_Detected
- Drug metabolism [10]: Metabolite_Detected
- Drug metabolism [11]: Metabolite_Detected
- Drug metabolism [12]: Metabolite_Detected
- Cmax [13]: 1250 ng/mL
- Activity [14]: Non-Toxic
- AUC [15]: 1502.14 ng·h/g
- Cmax [16]: 215 ng/g
- Tmax [17]: 1 h
- AUC(0-t) at 12 h [18]: 6020 ng·h/mL
- Drug metabolism [19]: Metabolite_Detected
- half-life [20]: 9.07 h
- Drug metabolism [21]: Metabolite_Detected
- Activity [22]: Non-Toxic

Compound: [2H]C([2H])([2H])Oc1ccc(-n2nc3c4ccc(Br)cc4[nH]cc-3c2=O)cc1
- remaining at 1 h, 10 µM [3]: 73.8%
- remaining at 1 h, 10 µM [5]: 81.5%
- inhibition (INH) [6]: Not Active
- Activity [8]: Non-Toxic
- Activity [14]: Non-Toxic
- Drug metabolism [23]: Metabolite_Detected
- Drug metabolism [24]: Metabolite_Detected
- Activity [22]: Non-Toxic
- t1/2 [25]: 2.3 h

- Drug metabolism [26]: Metabolite_Detected
- remaining at 1 h, 10 µM [3]: 92.4%
- remaining at 1 h, 10 µM [5]: 92.6%
- Drug metabolism [27]: Metabolite_Detected
- Drug metabolism [10]: Metabolite_Detected
- Drug metabolism [28]: Metabolite_Detected
- Drug metabolism [29]: Metabolite_Detected
- Drug metabolism [19]: Metabolite_Detected
Compound: [2H]C([2H])([2H])Oc1ccc(-n2nc3c4ccc(OC)cc4[nH]cc-3c2=O)cn1
- inhibition (INH) [6]: Not Active
- Activity [14]: Non-Toxic
